Assay results taken from ChEMBL document CHEMBL3865847, “The synthesis and biological evaluation of alkyl and benzyl naphthyridinium analogs of eupolauridine as potential antimicrobial and cytotoxic agents” (Bioorg Med Chem, 2016).
Values after ≈ are worked out from the molar mass of the structure shown.

Tests used:
[1] = Cytotoxicity against human SK-MEL cells assessed as cell growth inhibition after 48 hrs by neutral red dye based assay; type: functional
Outline: (§1)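 Cells kept in RPMI-1640 with 10% bovine serum and 60 µg/mL amikacin, 37 °C, 5% CO2. Seeded at 25,000 cells/well, left 24 h to adhere. Samples diluted in RPMI added, highest final concentration 10 µg/mL. Growth measured by neutral red uptake after 48 h exposure.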

Pseudomonas aeruginosa = assay: Antimicrobial activity against Pseudomonas aeruginosa ATCC 15442; type: functional
Outline: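 Pseudomonas grown 24 h in trypticase soy broth, diluted 1:50. Combined with diluted samples in 96-well plates, top final concentration 50 µg/mL (≤2.5% DMSO), 37 °C incubation. Growth read at 630 nm. MIC is the lowest tested concentration inhibiting 80% of growth versus controls; IC50 from concentration versus % growth graphs.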

[2] = Cytotoxicity against human KB cells assessed as cell growth inhibition after 48 hrs by neutral red dye based assay; type: functional; outline: as §1
Candida albicans = assay: Antimicrobial activity against Candida albicans B311; type: functional
Outline: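 Cultured in Sabouraud dextrose broth 24 h, counted by hemocytometer, diluted to 10,000 CFU/mL. Added to serially diluted samples in 96-well plates, top final concentration 50 µg/mL (≤2.5% DMSO), incubated 37 °C. Growth by A630. MIC is the lowest concentration giving 80% inhibition against controls; IC50 from concentration versus % growth plots.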

[3] = Inhibition of Candida albicans DNA topoisomerase 1 using pHOT1 as substrate after 30 mins by agarose gel electrophoresis
Outline: (§2)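 Relaxation of supercoiled to relaxed DNA by TopoI measured with a commercial TopoI drug kit following kit protocol. IC50 calculated from dose-response curves of % inhibition versus concentration.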

Staphylococcus aureus [4] = assay: Antimicrobial activity against Staphylococcus aureus ATCC 6538; type: functional
Outline: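 Staphylococcus aureus grown 24 h in Eugon broth, diluted 1:50 in broth, added to serially diluted samples in 96-well plates (highest final DMSO 2.5%), incubated at 37 °C. Growth measured at 630 nm versus controls. MIC is the lowest concentration inhibiting 80% of growth; IC50 (50% inhibition) comes from concentration versus % growth plots.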

[5] = Cytotoxicity against human SKOV3 cells assessed as cell growth inhibition after 48 hrs by neutral red dye based assay; type: functional; conditions: SK-OV-3, 48 h; outline: as §1
[6] = Cytotoxicity against African green monkey Vero cells assessed as cell growth inhibition after 48 hrs by neutral red dye based assay; type: toxicity, Chlorocebus sabaeus; outline: as §1
[7] = test system: Mycobacterium intracellulare; assay: Antimicrobial activity against Mycobacterium intracellulare ATCC 23068; type: functional
Outline: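 Mycobacterium grown 72 h in Middlebrook medium with OADC supplement, diluted 1:30 in broth. Incubated at 37 °C with diluted samples in 96-well plates, highest final 50 µg/mL, DMSO at most 2.5%. Absorbance at 630 nm. MIC = lowest concentration with 80% growth inhibition relative to controls; IC50 from concentration versus % growth plots.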

[8] = Selectivity index, ratio of IC50 for human DNA topoisomerase 1 to IC50 for Candida albicans DNA topoisomerase 1
Plasmodium falciparum = assay: Antimalarial activity against Plasmodium falciparum D6 infected in RBC after 48 hrs by lactate dehydrogenase assay; type: functional; conditions: D6, 48 h
Outline: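 Parasites grown in A+ human erythrocytes in RPMI 1640 with 10% A+ human serum, 25 mM HEPES, 27 mM bicarbonate, 60 µg/mL amikacin, 37 °C under 90% N2/5% O2/5% CO2. Infected cells exposed 48 h in microtiter wells, highest concentration 4.8 µg/mL. Growth read by Malstat reagent (parasite LDH) with nitro blue tetrazolium reduction, absorbance 630 nm.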

DNA topoisomerase 1 = biological target: T1, DNA topoisomerase 1 (Homo sapiens, UniProt P11387); assay: Inhibition of human DNA topoisomerase 1 using pHOT1 as substrate after 30 mins by agarose gel electrophoresis; outline: as §2
T1 sequence (P11387 whole entry): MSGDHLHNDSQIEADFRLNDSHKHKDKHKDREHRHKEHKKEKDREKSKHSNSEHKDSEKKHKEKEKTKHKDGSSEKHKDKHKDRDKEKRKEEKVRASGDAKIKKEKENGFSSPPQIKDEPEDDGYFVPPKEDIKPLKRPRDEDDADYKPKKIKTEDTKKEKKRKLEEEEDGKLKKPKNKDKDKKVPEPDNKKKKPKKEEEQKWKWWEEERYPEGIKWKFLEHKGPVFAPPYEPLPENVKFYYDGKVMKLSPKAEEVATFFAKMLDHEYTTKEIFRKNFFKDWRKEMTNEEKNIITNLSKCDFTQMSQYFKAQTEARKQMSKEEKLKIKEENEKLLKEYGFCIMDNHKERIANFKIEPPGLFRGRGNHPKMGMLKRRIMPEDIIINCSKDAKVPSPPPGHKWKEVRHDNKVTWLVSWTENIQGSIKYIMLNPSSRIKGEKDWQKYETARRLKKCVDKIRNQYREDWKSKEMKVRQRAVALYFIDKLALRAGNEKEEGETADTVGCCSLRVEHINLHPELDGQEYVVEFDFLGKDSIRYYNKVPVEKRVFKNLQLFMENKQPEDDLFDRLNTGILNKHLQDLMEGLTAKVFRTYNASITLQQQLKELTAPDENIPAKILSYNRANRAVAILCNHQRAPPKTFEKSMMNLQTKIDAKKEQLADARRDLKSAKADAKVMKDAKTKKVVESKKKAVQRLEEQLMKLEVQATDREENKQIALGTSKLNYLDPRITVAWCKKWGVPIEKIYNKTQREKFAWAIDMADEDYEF

Cryptococcus neoformans = assay: Antimicrobial activity against Cryptococcus neoformans ATCC 52657; type: functional
Outline: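 Grown in mycophil broth 72 h, hemocytometer-counted, diluted to 200,000 CFU/mL. Exposed to diluted samples in 96-well plates, maximum final 50 µg/mL (DMSO up to 2.5%), incubated 30 °C. A630 readout. MIC is the lowest concentration inhibiting 80% of growth versus controls; IC50 read from concentration versus % growth graphs.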

[9] = Cytotoxicity against human BT549 cells assessed as cell growth inhibition after 48 hrs by neutral red dye based assay; type: functional; conditions: BT-549, 48 h; outline: as §1
Aspergillus fumigatus = assay: Antimicrobial activity against Aspergillus fumigatus ATCC 26934; type: functional
Outline: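 Aspergillus fumigatus spores released by scraping a slant, used on assay day, in mycophil broth. Broth microdilution in 96-well plates, highest final DMSO 2.5%, incubated at 30 °C. Growth read as absorbance at 630 nm versus controls. MIC is the lowest tested concentration giving 80% growth inhibition; IC50 (50% inhibition) comes from concentration versus % growth plots.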

Staphylococcus aureus [10] = assay: Antimicrobial activity against methicillin-resistant Staphylococcus aureus; type: functional
Outline: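 MRSA precultured 24 h, diluted 1:50 in broth, added to serially diluted samples in 96-well plates (highest final DMSO 2.5%), incubated at 37 °C. Growth measured as absorbance at 630 nm versus controls. MIC is the lowest concentration giving 80% inhibition; IC50 (50% inhibition) is read from concentration versus % growth plots.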

Row | IC50 (Plasmodium falciparum) | Structure (SMILES) | IC50 [1] | IC50 (Pseudomonas aeruginosa) | IC50 [2] | IC50 (Candida albicans) | MIC80 (Candida albicans) | IC50 [3] | IC50 (Staphylococcus aureus [4]) | IC50 [5] | IC50 at 48 h [6] | MIC80 [7] | Ratio IC50 [8] | IC50 (DNA topoisomerase 1) | IC50 (Cryptococcus neoformans) | MIC80 (Cryptococcus neoformans) | IC50 [9] | MIC80 (Aspergillus fumigatus) | IC50 (Staphylococcus aureus [10])
1 | 8.5 ng/mL | FC(F)(F)c1ccc(C[n+]2ccc3ccnc4c3c2-c2ccccc2-4)cc1.[Br-] | 0.78 µg/mL | 27 µg/mL | 0.54 µg/mL | 6.5 µg/mL | 12.5 µg/mL | 30 µg/mL | 30 µg/mL | 0.08 µg/mL | 6.4 µg/mL | 50 µg/mL | 0.97 | 69.9 µM | 0.57 µg/mL | 3.12 µg/mL | 0.79 µg/mL |  | 
2 |  | C[C@@H]1[C@H](O)[C@@H](C)/C=C/C=C/C=C/C=C/C=C/C=C/C=C/[C@H](O[C@@H]2O[C@H](C)[C@@H](O)[C@H](N)[C@@H]2O)C[C@@H]2O[C@](O)(C[C@@H](O)C[C@@H](O)[C@H](O)CC[C@@H](O)C[C@@H](O)CC(=O)O[C@H]1C)C[C@H](O)[C@H]2C(=O)O [AMPHOTERICIN B] |  |  |  |  | 0.156 µg/mL (≈ 0.169 µM) |  |  |  |  |  |  |  |  | 0.078 µg/mL (≈ 0.0844 µM) |  | 1.25 µg/mL (≈ 1.35 µM) | 
3 |  | CC[n+]1c2c3c(nc(-c4ccccc4)cc3c3ccccc31)-c1ccccc1-2.[Br-] | 1.3 µg/mL | 2 µg/mL | 6.5 µg/mL | 0.04 µg/mL | 0.098 µg/mL | < 6 µg/mL | 2 µg/mL | 4 µg/mL | 7.8 µg/mL | 10 µg/mL |  | < 13.7 µM | 0.17 µg/mL | 0.39 µg/mL | 8 µg/mL |  | 2 µg/mL
4 |  | c1ccc2c(c1)-c1nccc3ccnc-2c13 [EUPOLAURIDINE] |  | 5 µg/mL (≈ 24.5 µM) |  | 5.25 µg/mL (≈ 25.7 µM) | 12.5 µg/mL (≈ 61.2 µM) | 6.5 µg/mL (≈ 31.8 µM) |  | > 10 µg/mL | > 10 µg/mL |  | 1.55 | 20.6 µM | 4.8 µg/mL (≈ 23.5 µM) | 25 µg/mL (≈ 122 µM) |  | 2 µg/mL (≈ 9.79 µM) | 
